From ChEMBL document CHEMBL2311397, “Design and synthesis of cyclopropylamide analogues of combretastatin-A4 as novel microtubule-stabilizing agents” (J Med Chem, 2013)
Activity calls are given as the source filed them. The rule behind the calls is not given here.

Assays:
[1] = tested on: A549; assay: Effect on spindle microtubule dynamics in human A549 cells at 10 uM after 22 hrs by DAPI/FITC staining-based laser fluorescence confocal microscopic analysis; format: functional, cell-based
Method in brief: (§1)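 Confocal imaging of A549 cells exposed for 22 h to compound or vehicle (0.2% DMSO final), added at 70% confluency after overnight growth. Fixation followed by 0.5% Triton X-100 permeabilization and 10% goat serum blocking; tubulin stained with FITC anti-α-tubulin (1:100, 2 h, 37 °C), nuclei counterstained with DAPI. Wide-field images taken at 10–15 random slide locations.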

[2] = tested on: A549; assay: Cell cycle arrest in human A549 cells assessed as accumulation at G1 phase at 0.1 uM after 24 hrs by propidium iodide staining-based flow cytometry (reference value: 87.56 %); format: functional
[3] = tested on: A549; assay: Cytotoxicity against human A549 cells after 48 hrs by MTT assay; format: functional, cell-based; settings: Homo sapiens, A549, 48 h
Method in brief: (§2)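 Log-phase cells (40000–50000 cells/mL) grown in DMEM with 10% fetal calf serum (5% CO2, 37 °C) and exposed 48 h to five concentrations, 3–5 replicates. Read-out was MTT with absorbance at 570 nm; IC50 reported as mean ± SD of three independent experiments. Resistant A549 and HeLa sublines were made by stepwise paclitaxel selection; resistance index = IC50(resistant)/IC50(sensitive).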

[4] = biological target: T1, Tubulin (Homo sapiens) (UniProt P68371+Q9H4B7+P0DPH7+P68366+Q13509+Q71U36+P04350+Q3ZCM7+P07437+P68363+Q9BQE3+Q6PEY2+Q13885+Q9BVA1+Q9BUF5); assay: (§3) Activation of tubulin (unknown origin) polymerization; format: protein-complex assay
Method in brief: (§4)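 Purified brain tubulin (kit), final 3.0 mg/mL, in 80.0 mM PIPES sesquisodium pH 6.9, 2.0 mM MgCl2, 0.5 mM EGTA, 1 mM GTP, 10.2% glycerol; components prewarmed to 37 °C, reaction started by adding tubulin. A340 read each minute for 1 h. Single-point % stimulation used 10 μM compound; EC50 from 3.75, 7.5, 15, 30, 60 μM.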

[5] = biological target: Tubulin; assay: as §3; format: protein-complex assay, Homo sapiens; method in brief: as §4
[6] = tested on: A549; assay: Antitumor activity against human A549 cells xenografted in BALB/c nude mouse assessed as tumor growth inhibition at 500 mg/kg, ig measured on day 16; format: functional; settings: A549, po, 384 h, route intragastric, read-out: TGI
Method in brief: (§5)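 Male BALB/c nude mice, 5 weeks old (18–20 g), implanted subcutaneously in the right armpit with A549 tumor fragments (3 mm3). On day 13, at 100–200 mm3, daily intragastric dosing began: 100 or 500 mg/kg test compound, or 30 mg/kg paclitaxel, in Tween-80 diluted with saline. Vehicle given ip. Tumor volume and body weight followed; n = 6; inhibition rate at day 16.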

[7] = tested on: A549; assay: Cytotoxicity against paclitaxel-resistant human A549 cells after 48 hrs by MTT assay; format: functional, cell-based; settings: A549, 48 h; method in brief: as §2
[8] = tested on: A549; assay: Cell cycle arrest in human A549 cells assessed as accumulation at G2/M phase at 10 uM after 24 hrs by propidium iodide staining-based flow cytometry (reference value: 2.78 %); format: functional
[9] = tested on: A549; assay: Cell cycle arrest in human A549 cells assessed as accumulation at G2/M phase at 5 uM after 24 hrs by propidium iodide staining-based flow cytometry (reference value: 2.78 %); format: functional
[10] = tested on: A549; assay: Cell cycle arrest in human A549 cells assessed as accumulation at G2/M phase after 24 hrs by propidium iodide staining-based flow cytometry; format: functional
[11] = tested on: Mus musculus; assay: Toxicity in human A549 cells xenografted BALB/c nude mouse assessed as change in body weight at 100 to 500 mg/kg, ig; format: organism-based; design: dose 100-500 mg/kg, route intragastric; settings: in vivo, po; method in brief: as §5
[12] = tested on: A549; assay: Cell cycle arrest in human A549 cells assessed as accumulation at G2/M phase at 1 uM after 24 hrs by propidium iodide staining-based flow cytometry (reference value: 2.78 %); format: functional
[13] = biological target: T1, Tubulin (Homo sapiens); assay: Activation of tubulin (unknown origin) polymerization at 10 uM; format: protein-complex assay; method in brief: as §4
[14] = tested on: A549; assay: Effect on chromosomal alteration in human A549 cells at 10 uM after 22 hrs by DAPI/FITC staining-based laser fluorescence confocal microscopic analysis
[15] = tested on: A549; assay: Cell cycle arrest in human A549 cells assessed as accumulation at S phase at 0.1 uM after 24 hrs by propidium iodide staining-based flow cytometry (reference value: 9.12 %); format: functional
[16] = tested on: A549; assay: Induction of apoptosis in human A549 cells early apoptotic cells at 10 uM after 24 hrs by annexin V-FITC/propidium iodide staining-based flow cytometry (reference value: 0.73 %); format: functional
[17] = tested on: A549; assay: Induction of apoptosis in human A549 cells assessed as late apoptotic cells at 1 uM after 24 hrs by annexin V-FITC/propidium iodide staining-based flow cytometry (reference value: 1.02%); format: functional
[18] = tested on: A549; assay: Cell cycle arrest in human A549 cells assessed as accumulation at S phase at 10 uM after 24 hrs by propidium iodide staining-based flow cytometry (reference value: 9.12 %); format: functional
[19] = tested on: A549; assay: Induction of apoptosis in human A549 cells assessed as necrotic cells at 10 uM after 24 hrs by annexin V-FITC/propidium iodide staining-based flow cytometry (reference value: 2.76%); format: functional
[20] = tested on: SW480; assay: Cytotoxicity against human SW480 cells after 48 hrs by MTT assay; format: functional, cell-based; settings: Homo sapiens, SW480, 48 h; method in brief: as §2
[21] = tested on: A549; assay: Cell cycle arrest in human A549 cells assessed as accumulation at G2/M phase at 0.1 uM after 24 hrs by propidium iodide staining-based flow cytometry (reference value: 2.78 %); format: functional
[22] = Cytotoxicity against human QGY cells after 48 hrs by MTT assay; format: functional, cell-based; settings: Homo sapiens, QGY, 48 h; method in brief: as §2
[23] = tested on: A549; assay: Resistance index, ratio of IC50 for paclitaxel-resistant human A549 cells to IC50 for paclitaxel-sensitive human A549 cells; format: functional; method in brief: as §2
[24] = tested on: A549; assay: Effect on spindle microtubule dynamics in human A549 cells at 10 uM after 22 hrs by DAPI/FITC staining-based laser fluorescence confocal microscopic analysis
[25] = tested on: A549; assay: Antitumor activity against human A549 cells xenografted in BALB/c nude mouse assessed as tumor growth inhibition at 100 mg/kg, ig measured on day 16; format: functional; settings: A549, po, 384 h, route intragastric, read-out: TGI; method in brief: as §5
[26] = tested on: A549; assay: Antimitotic activity against human A549 cells assessed as cell mitotic arrest at 10 uM after 22 hrs by DAPI/FITC staining-based laser fluorescence confocal microscopic analysis (reference value: 1.1 %); format: functional
[27] = tested on: A549; assay: Effect on chromosomal alteration in human A549 cells at 10 uM after 22 hrs by DAPI/FITC staining-based laser fluorescence confocal microscopic analysis; format: functional, cell-based; method in brief: as §1
[28] = tested on: A549; assay: Antimitotic activity against human A549 cells assessed as cell mitotic arrest at 1 uM after 22 hrs by DAPI/FITC staining-based laser fluorescence confocal microscopic analysis (reference value: 1.1 %); format: functional
[29] = tested on: A549; assay: Cell cycle arrest in human A549 cells assessed as accumulation at G1 phase at 5 uM after 24 hrs by propidium iodide staining-based flow cytometry (reference value: 87.56 %); format: functional
[30] = tested on: A549; assay: Induction of apoptosis in human A549 cells assessed as viable cells at 5 uM after 24 hrs by annexin V-FITC/propidium iodide staining-based flow cytometry (reference value: 94.08%); format: functional; settings: A549, 24 h, read-out: Activity

COc1cc([C@@H]2C[C@]2(CO)C(=O)Nc2ccccc2Cl)cc(OC)c1OC
Activity [1]: Active | Activity [2]: 78.7% | IC50 [3]: 4.4 µM | Activity [4]: Dose-dependent effect | EC50 [5]: 19.7 µM | inhibition in vivo at 500 mg/kg [6]: 55.9% | IC50 [7]: 5.3 µM | Activity [8]: 79.92% | Activity [9]: 60.85% | Activity [10]: Dose-dependent effect | Activity [11]: Non-toxic | Activity [12]: 51.68% | Activity [13]: 24.3% | Activity [14]: Active | Activity [15]: 9.54% | Activity [16]: 55.23% | Activity [17]: 2.82% | Activity [18]: 10.29% | Activity [19]: 0.83% | IC50 [20]: 13.2 µM | Activity [21]: 12.53% | IC50 [22]: 15.7 µM | Ratio IC50 [23]: 1.2 | Activity [24]: Active | inhibition in vivo at 100 mg/kg [25]: 44.6% | Activity [26]: 78.8% | Activity [27]: Active | Activity [28]: 37.4% | Activity [29]: 28.62% | viability at 5 µM [30]: 59%
